Shown is part of a subset that was picked to be rich in hits.
HUVEC prolif 384: human endothelial cell proliferation inhibition; HUVEC proliferation, CellTiter-Glo luminescence, 72 h; active compounds read low; viability, % at 10 µM (by protocol); 86,000 compounds, 1.1% hits;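 active means viability at or below 30%; inactive means viability above 30%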;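 further: 100% = median luminescence of DMSO-only cell control wells on each plate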
HCT116 PTEN-null: suppresses growth of cells with PTEN deletion | viability, % at 10 µM | 140,000 compounds, 1.2% hits | HCT116 PTEN-null viability, CellTiter-Glo, 60 h; active compounds read low;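 active means viability at or below a set limit, 4 SD under the median of all tested compounds, cut at about 3.7% in these data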;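 further: PTEN knockout HCT116 line with beta catenin targeted HCT116 as companion control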
bCat KO growth: beta-catenin-lacking colon tumor cell growth suppression; HCT116 beta-catenin knockout viability, CellTiter-Glo, 60 h; active compounds read low; viability, % at 10 µM; 140,000 compounds, 1.5% hits; AID 818;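 active means viability at or under a set limit, the compound median less 4 SD, cut at about 6% in these data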;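 further: 0% = Hyamine 1622 control at 20 µM and 100% = untreated cell control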
Lung fibro prol: blocks proliferation of human lung fibroblasts; AID 719; LL 47 human lung fibroblast viability, ATP luminescence; active compounds read low; viability, % at 10 µM; 85,000 compounds, 1.1% hits;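 active means viability at or below 50% in the single dose screen; inactive means viability above 50%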;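 further: compound exposure lasted 72 h before the ATP readout; 100% = median luminescence of untreated cell-only wells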
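Material: human LL 47 lung fibroblast cells; quantity: 1,150 cells/well; medium: IMEM plus 15% FBS; doses: 0.1% DMSO in all compound wells; timing: overnight attachment after seeding, then 72 h compound exposure at 37 °C; detection: CellTiter-Glo luminescence; measure: % viability of median cell-only signal; controls: cell-only wells, no compound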
H69AR growth 86K: growth inhibitors of human H69AR lung tumor cells | H69AR lung tumor viability, ATP luminescence, 72 h; active compounds read low | viability, % at 10 µM | 85,000 compounds, 6% hits | AID 598;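 active means viability at or below 40%; inactive means viability above 40%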;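 further: multidrug resistant small cell line overexpressing MRP-1 efflux transporter; 100% = mean luminescence of untreated control wells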
Pyk2 oligo antag: blocks oligomerization of human Pyk2 in cells; Q14289; Q293 cells, Pyk2 FERM NanoBiT luminescence; active compounds read low; z-score (the deposit names both 25 µM and 10 µM); 99,000 compounds, 0.83% hits; AID 1347419;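 active means Z-score of -3 or lower, scaled per plate to the spread of control and sample wells; inactive means z-score above -3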;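 further: negative z-score means lost luminescence so less FERM oligomerization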
The depositor's hits bear a star; · = no result shown.

SMILES	HUVEC prolif 384	HCT116 PTEN-null	bCat KO growth	Lung fibro prol	H69AR growth 86K	Pyk2 oligo antag
Cc1cccc2cc(C#N)c(NCCNS(=O)(=O)c3ccc4c(c3)OCCO4)nc12	86	98	99	93	65	0.35
COC(=O)COc1ccc(S(=O)(=O)N2CCc3ccccc3C2)cc1	19*	106	98	25*	109	0.29
CCc1ccccc1NC(=O)c1ccc(-n2c(C)ccc2C)cc1	·	4	3.8*	·	·	1.3
N#Cc1ccsc1NC(=O)CSc1ncnc2ccccc12	83	47	36	78	38*	0.35
CCc1ccc(NC(=O)C(CC)Sc2nc3cc4c(cc3c(=O)n2Cc2ccco2)OCO4)cc1 (stereo unspecified)	35	15	1.8*	28*	9.8*	0.76
Cc1cc(S(=O)(=O)Nc2ccc3ccccc3c2)c(C)s1	55	23	14	72	12*	-2.9
CCOC(=O)Cn1c(=O)c(-c2ccccc2NCc2ccccc2)nc2ccccc21	57	·	·	74	28*	-0.7
COc1cccc(-n2nnnc2S(C)(=O)=O)c1	45	1.3*	12	47*	1.1*	-1.8
COc1ccc2cc3cc(C(=O)Nc4ccc5c(c4)OCCO5)oc3nc2c1	26*	81	86	91	40*	0.1
CC(C)C[C@@H]1NC(=O)[C@H](C(C)C)NC(=O)c2cc([N+](=O)[O-])cc(I)c2OCC[C@@H](C(N)=O)NC1=O	·	96	94	·	·	·
Oc1c(C(Nc2ccccn2)c2cccnc2)cc(Cl)c2cccnc12 (stereo unspecified)	·	4	3.6*	·	·	·
O=C(Nc1ccc2c(c1)OCO2)OCc1ccccc1	94	91	100	62	96	-0.61
Cc1ccc(C(=O)CSc2ncn[nH]2)cc1	94	97	87	93	·	0.11
O=C(c1ccco1)N1CCN(C(c2ccccc2)c2nnnn2C2CCCC2)CC1 (stereo unspecified)	108	89	90	101	91	1.4
CCOc1cc(/C=C/C(=O)c2ccc(C)cc2)ccc1OCC(=O)N(C)C	·	1.7*	1.6*	·	·	-1.1
CCCCn1c(NC(=O)c2ccccc2)nc2ccccc21	70	12	17	48*	14*	-1.5
COc1ccc(C2C(=O)N(C3CCCCC3)CC(=O)N2CC2COc3ccccc3O2)cc1 (stereo unspecified)	·	79	85	·	·	-1.4
COc1ccc(N2CCN(C(=O)c3ccc(CS(=O)(=O)c4ccc(OC)cc4)o3)CC2)cc1	100	89	83	95	81	·
COc1cccc(/C=C/C(=C2\C(=O)N(c3ccccc3)N=C2C)c2ccc(Br)cc2)c1OC	·	·	·	·	·	-1.2
Nc1c(C(=O)NCCc2ccc(Cl)cc2)sc2ccc(S(=O)(=O)N3CCCCC3)cc12	·	58	48	·	·	·
c1ccc(Nc2nc(N3CCCCC3)nc(N3CCNCC3)n2)cc1	·	1.4*	1.5*	·	·	0.28
CC(C)n1cc(/C=C2/SC(=O)N(CC(=O)Nc3ccc4c(c3)OCO4)C2=O)c2ccccc21	·	54	35	·	·	0.34
CCCc1nnc(SCC(=O)N2CCOCC2)n1C	95	101	97	115	95	0.49
COc1ccc(-c2cc(C3CCN(c4ccc(C(C)=O)cc4[N+](=O)[O-])CC3)[nH]n2)cc1	·	25	33	·	·	-3.2*
O=C(N/C=N/OCc1cccc(C(F)(F)F)c1)N1OC[C@@H]2COc3ccc4ccccc4c3[C@@H]21	106	68	65	99	102	0.1
SMILES	HUVEC prolif 384	HCT116 PTEN-null	bCat KO growth	Lung fibro prol	H69AR growth 86K	Pyk2 oligo antag
Cc1ccccc1S(=O)(=O)Cc1ccc(C(=O)N2CCN(c3ccc(F)cc3)CC2)o1	92	64	60	93	34*	-0.93
CCN1C/C(=C/c2ccc(N3CCOCC3)cc2)C(=O)/C(=C/c2ccc(N3CCOCC3)cc2)C1	·	1.9*	2.2*	·	·	·
Cn1c(Sc2ccc(Br)cc2)c(C=O)c2ccccc21	·	42	51	·	·	-0.7
CCc1cc[n+](C2=C([O-])c3ccccc3C(=O)/C2=N\S(=O)(=O)c2cccs2)cc1	·	3.2*	2.8*	·	·	·
CC12CCC(c3n[nH]c(=S)nc31)C2(C)C (stereo unspecified)	·	92	98	·	·	·
CCCc1cc(=O)n2[nH]c(C)c(-c3ccccc3)c2n1	76	83	89	103	55	1.4
Cc1ccc(C)c(N2CCN(c3nnnn3-c3ccccc3)CC2)c1	89	37	47	84	20*	-0.58
N#Cc1ccc(-c2ccc(F)cc2)nc1Oc1ccc(Cl)c(Cl)c1	·	1.7*	2.0*	·	·	0.66
CCOC(=O)c1c(C)oc2c1c(C(c1cccnc1)N1CCCCC1)c(O)c1ccccc12 (stereo unspecified)	48	23	25	54	7.3*	-1.1
COc1cccc(C2=NOC(C(=O)NCc3ccco3)C2)c1 (stereo unspecified)	73	50	61	95	36*	0.6
O=C(CCN1C(=O)c2ccccc2C1=O)Oc1ccc2ccccc2c1	93	97	89	102	93	2.6
CCN1C(=O)C(Cc2nc3ccccc3c(=O)n2C)c2ccccc21 (stereo unspecified)	85	90	91	96	50	-1.1
CCCCC(C(=O)NC(=O)NCc1ccccc1)N1C(=O)c2ccccc2C1=O (stereo unspecified)	108	105	102	96	108	-1.9
N#C/C(=C/c1ccc(N2CCCCCC2)o1)c1ccc(Cl)cc1	105	64	52	48*	101	-0.27
CCCCN1CCc2[nH]c(=S)[nH]c(=O)c2C1	·	93	92	·	·	0.7
CCNS(=O)(=O)c1ccc(C)c(-n2cnnn2)c1C	84	101	91	100	115	1.4
CCOCc1cnc(C)nc1NCC(=O)c1c(C)n(C)c2ccc(OC)cc12	61	91	94	96	34*	0.67
Cc1oc2cc(O)cc(C)c2c(=O)c1-c1cnn(-c2ccccc2)c1	79	91	102	91	100	-3.8*
Cn1c(=O)c2c(nc(N3CCN(Cc4ccccc4)CC3)n2CC(=O)c2ccccc2)n(C)c1=O	92	·	·	93	32*	-0.05
CC(C)(C)c1ccc(Cn2nnc3c(=O)[nH]c(C4CCCN(C(=O)Cc5cccs5)C4)nc32)cc1 (stereo unspecified)	77	41	81	96	17*	-1.3
CC(=O)C(=Nc1ccccc1Cl)NNc1ccc(Cl)cc1	88	70	75	85	101	-0.45
CCCCn1c(NC(=O)c2ccccc2Cl)c(C#N)c2nc3ccccc3nc21	55	43	58	94	20*	-1.2
N#CC1=C(SCC(=O)NC2CC2)NC(=O)C(C#N)C12CCCCC2 (stereo unspecified)	84	101	95	95	100	-0.19
O=c1[nH]c(SCc2nc3ccccc3n2Cc2ccccc2)nc2ccccc12	·	2.7*	2.1*	·	·	-1.2
CCOC(=O)c1c2c(n(C)c1COC)C(=O)C(=O)c1ccc(Br)cc1-2	2.1*	·	·	2.2*	1.5*	·
O=C(Nc1cccc(-c2cn3ccccc3n2)c1)c1cc2ccccc2oc1=O	·	1.8*	2.8*	·	·	-0.3

High-throughput results (PubChem)
